According to PubChem BioAssay AID449754 (Broad Institute, 2010):
Records with an inconclusive call do not appear. Activity calls are given as the source filed them.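 How the source made its calls: active means compounds whose fitted caspase activation AC50 is no more than tenfold above the top tested dose; inconclusive means flat fit with 30 to 70% activity, or a failed fit; inactive means the rest.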

tested on: MEF Bax/Bak KO A1-BIM, caspase-Glo luminescence, 3 h; assay: caspase signal in Bax-Bak null A1-BIM cells – cell-based, Bax-Bak knockout MEF, A1-2A-BIM, luminescence, counter-screen for A1 inhibitor project, dose response (AID 449754);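 further: counterscreen where caspase activation signals off-target toxicity not A1 inhibition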
Method in brief: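 Material: A1-2A-BIM MEFs lacking Bax and Bak / Buffer or medium: RPMI-1640, 10% FBS / Compound: 100 nL pinned compound per well / Timing: 3 h compound at 37 °C, 1 h detection at RT / Technique: CaspaseGlo luminescence, reagent diluted 1:1 in 50 mM HEPES / Read-out basis: caspase activity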

Row | SMILES | AC50
1 | CCCCN1C(=O)/C(=C2/Sc3ccccc3N2C)S/C1=N\c1ncn[nH]1 | > 35 µM (inactive)
2 | O=C(Nc1ccc2oc(-c3ccccc3F)nc2c1)c1ccccc1F | > 35 µM (inactive)
3 | O=C(COc1ccc(/C=N/NC(=O)c2cc3ccccc3o2)cc1Cl)Nc1ccccc1 | 9.03 µM
4 | Cc1ccc(-c2nc(NC(=O)c3nn(C)cc3[N+](=O)[O-])sc2C)cc1 | 6.29 µM
5 | COc1cc(NC(=O)c2cccc(C)c2)ccc1NC(=O)c1cc2ccccc2o1 | > 35 µM (inactive)
6 | COc1cc2cnc(-c3ccccc3)c(-c3cccc(C(F)(F)F)c3)c2cc1OC | > 35 µM (inactive)
7 | Cc1cccc(C)c1NC(=O)C(Cl)C(=O)c1ccccc1 (stereo not drawn) | > 35 µM (inactive)
8 | CCC(Sc1nc2cc3c(cc2c(=O)n1Cc1ccco1)OCO3)C(=O)Nc1cccc(OC)c1 (stereo not drawn) | > 35 µM (inactive)
9 | COc1ccc2c(-c3cc4ccc(OCc5ccc(F)cc5)cc4oc3=O)cc(=O)oc2c1 | 36.6 µM
10 | Cc1nc(SCc2nc3c([N+](=O)[O-])cccc3[nH]2)c2oc3ccccc3c2n1 | > 35 µM (inactive)
11 | Cc1ccc(NC(=O)CSc2nc3nc(C)c(Br)cc3[nH]2)cc1F | > 35 µM (inactive)
12 | O=C(NC[C@H]1CCCO1)c1cccc2c1C(=O)c1ccc(-c3ccc(F)cc3OCc3ccccc3)cc1S2(=O)=O | > 35 µM (inactive)
13 | CC(=O)Nc1ccc(NC(=O)C(=O)NCC(c2ccco2)N2CCc3ccccc32)cc1 (stereo not drawn) | 35.8 µM
14 | Cc1cc(NC(=O)/C(C#N)=C/c2ccc(-c3ccc(SC(F)F)cc3)o2)n(-c2ccccc2)n1 | > 35 µM (inactive)
15 | O=C1C2C3C=CC(CO)(O3)C2C(=O)N1c1ccc(-c2ccccc2)cc1 (stereo not drawn) | > 35 µM (inactive)
16 | COC(=O)CSc1nc(N)c2c3c(sc2n1)C(c1ccccc1)SC(c1ccccc1)C3 (stereo not drawn) | > 35 µM (inactive)
17 | CCOc1cc(/C=N/Nc2cc(C)nc(-n3nc(C)cc3C)n2)ccc1O | > 35 µM (inactive)
18 | Cc1cc(C(=O)CCl)c(C)n1CCc1ccc(Cl)cc1 | > 35 µM (inactive)
19 | c1ccc(-c2sc3ccccc3c2-c2ccc(OCCN3CCCC3)cc2)cc1 | 33 µM
20 | Cc1c(C=O)c(C=O)c(C)n1Cc1ccccc1 | > 35 µM (inactive)
21 | O=C(NCc1ccccc1Br)c1cccc2c1C(=O)c1ccc(-c3ccc(OC(F)(F)F)cc3)cc1S2(=O)=O | > 35 µM (inactive)
22 | Cc1ccc(Sc2c([N+](=O)[O-])c(=O)n(C)c3ccccc23)cc1 | > 35 µM (inactive)

Row | SMILES | AC50
23 | COc1ccc(OC[C@@H](O)CNC(=O)c2cccc3c2C(=O)c2ccc(-c4ccc(F)cc4OCc4ccccc4)cc2S3(=O)=O)cc1 | > 35 µM (inactive)
24 | C=C1CCc2c([nH]c3ccc(OCC(C)C)cc23)C1=O | 16.6 µM
25 | CC(=O)Nc1ccc(NC(=O)C(C)OC(=O)/C=C/c2cn(-c3ccccc3)nc2-c2cccnc2)cc1 (stereo not drawn) | 18.4 µM
26 | COc1ccc(NC(=O)C(=O)N/N=C\c2ccc(CNC(=O)C(=O)Nc3ccc(C)c(C)c3)o2)c(OC)c1 | 32 µM
27 | O=C(Nc1ccc(Cl)cc1Cl)c1cccc(N2C(=O)C=CC2=O)c1 | > 35 µM (inactive)
28 | COc1ccccc1-c1cn[nH]c1-c1ccc(OCc2ccccc2)cc1O | > 35 µM (inactive)
29 | CCCc1ccc(OCc2ccc(C(=O)N/N=C/c3cccc([N+](=O)[O-])c3)o2)c(OC)c1 | 26.3 µM
30 | CC[C@H]1CN2CCc3cc(OC)c(OC)cc3[C@@H]2C[C@@H]1C[C@H]1NCCc2cc(OC)c(OC)cc21 | > 35 µM (inactive)
31 | O=S1(=O)CCOC[C@H](CC2CCCCC2)N1Cc1cccc(Cl)c1 | > 35 µM (inactive)
32 | COc1ccccc1CCNC(C)CCc1ccc(O)cc1 (stereo not drawn) | > 35 µM (inactive)
33 | C=CC(=O)Nc1ccc(CN2C(=O)N(c3c(Cl)c(OC)cc(OC)c3Cl)Cc3cnc(NCCCCN(CC)CC)nc32)cc1 | > 35 µM (inactive)
34 | COc1ccc2c(c1)CCc1c(C(=O)Nc3cc(C)n(Cc4ccc(Cl)cc4)n3)noc1-2 | 7.59 µM
35 | O=C(Nc1ccc([N+](=O)[O-])cc1)C(Cc1ccccc1)N1C(=O)c2cccc3cccc(c23)C1=O (stereo not drawn) | > 35 µM (inactive)
36 | COc1cc(/C=C(/C#N)c2nc3ccccc3[nH]2)ccc1OCC(=O)Nc1ccccc1C | 7.39 µM
37 | Cc1ccc(C#N)c(SCC(=O)Nc2nccs2)n1 | > 35 µM (inactive)
38 | COc1cc(/C=C(/C#N)C(=O)Nc2ccc(Cl)cc2)ccc1Oc1nc(Cl)ncc1F | > 35 µM (inactive)
39 | CCn1c(SCC(=O)c2ccccc2)nnc1-c1cc2cc(Br)ccc2o1 | > 35 µM (inactive)
40 | Cc1cc(NC(=O)CSc2nc3cc(Cl)ccc3c(=O)n2Cc2ccco2)no1 | > 35 µM (inactive)
41 | COc1cc(NC(=O)c2ccccc2)c(OC)cc1NC(=O)Cc1ccc(Br)cc1 | > 35 µM (inactive)
42 | COc1cc(C(=O)Nc2cc3c(cc2N2CCCCC2)n(C)c(=O)n3C)cc(OC)c1OC | > 35 µM (inactive)
43 | Cc1[nH]nc2nc(SCC(=O)NCCC3=CCCCC3)n(-c3ccc(Br)cc3)c(=N)c12 | 18.6 µM
